Test [1] relates to Rattus norvegicus. As to the kind of experiment: Blood urea nitrogen level in serum upon single dose administration was determined as measure of nephrotoxicity; Normal range = 5-29 mg/dL. Type of test: functional, organism-based. In a few lines:
(§1)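 Nephrotoxicity was assessed after a single dose of compound by measuring serum blood urea nitrogen and creatinine in mg/dL by cited methods. Values are mean ± SE against a normal range.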

Test [2] has as its system Rattus norvegicus. Put plainly: Blood urea nitrogen level in serum upon administration of five doses was determined as measure of nephrotoxicity; Normal range = 5-29 mg/dL. Format: functional, organism-based. Put shortly:
(§2)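 Nephrotoxicity was assessed after five doses of compound by measuring serum blood urea nitrogen and creatinine in mg/dL by cited methods. Values are mean ± SE against a normal range.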

In test [3] the test system is Rattus norvegicus. Put plainly: Percent decrease in weight of cholesterol in liver wet tissue after treatment with compound at 20 mg/kg dose for seven days. Format: functional. Put shortly: (§3)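 Male Wistar rats, six per group, were fed a 5% cholesterol diet for 1 week. They were dosed orally at the same time with 20 mg/kg bwt as a suspension in water, and the experiment was run three times. Serum and liver cholesterol were measured by the Zlatkis method, and liver triglyceride by the Van Handel–Zilversmit method, on about 1 g of saline-washed tissue.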

The target in test [4] is T1, 3-hydroxy-3-methylglutaryl-coenzyme A reductase (Rattus norvegicus) (UniProt P51639).
T1 sequence (whole entry): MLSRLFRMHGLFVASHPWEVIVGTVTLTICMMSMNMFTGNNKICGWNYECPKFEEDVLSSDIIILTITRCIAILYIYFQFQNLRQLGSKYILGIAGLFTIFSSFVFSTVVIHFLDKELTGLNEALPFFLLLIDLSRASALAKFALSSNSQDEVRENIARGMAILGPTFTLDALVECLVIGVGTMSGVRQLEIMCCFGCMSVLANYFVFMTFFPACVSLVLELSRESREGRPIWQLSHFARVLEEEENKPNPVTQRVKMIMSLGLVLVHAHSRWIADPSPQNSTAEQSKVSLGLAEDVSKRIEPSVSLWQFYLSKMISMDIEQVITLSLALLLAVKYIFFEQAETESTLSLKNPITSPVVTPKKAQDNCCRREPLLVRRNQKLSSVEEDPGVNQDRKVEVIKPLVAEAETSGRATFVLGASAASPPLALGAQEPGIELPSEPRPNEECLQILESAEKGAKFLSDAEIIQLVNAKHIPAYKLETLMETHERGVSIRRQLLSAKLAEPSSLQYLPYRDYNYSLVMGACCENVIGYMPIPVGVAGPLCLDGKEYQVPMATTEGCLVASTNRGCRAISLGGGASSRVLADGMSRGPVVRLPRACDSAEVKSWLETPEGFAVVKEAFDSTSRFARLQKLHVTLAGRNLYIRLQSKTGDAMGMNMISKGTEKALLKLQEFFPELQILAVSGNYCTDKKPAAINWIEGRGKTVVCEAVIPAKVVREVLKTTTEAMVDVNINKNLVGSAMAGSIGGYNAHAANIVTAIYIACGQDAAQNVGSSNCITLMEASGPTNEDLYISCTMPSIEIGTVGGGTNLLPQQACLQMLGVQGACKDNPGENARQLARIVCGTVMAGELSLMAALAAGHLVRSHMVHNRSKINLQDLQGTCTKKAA
As to the kind of experiment: Ratio of HMG-CoA reductase to mevalinate. Put shortly: (§4)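 Male Wistar rats, six per group, received a 5% cholesterol diet for 1 week plus an oral 20 mg/kg bwt dose given as a suspension in water. The experiment was run three times. Hepatic HMG-CoA reductase activity was determined by the Venugopala Rao method and expressed as the HMG-CoA/mevalonate ratio.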

For test [5], the system named is Rattus norvegicus. Put plainly: Alanine transferase (GPT) enzyme level in serum upon administration of five doses was determined as measure of hepatotoxicity; Normal range = 18-30 IU. Type of test: functional. Put shortly: (§5)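 Oral dosing of the compounds as aqueous suspensions, given either as a single dose or as five doses. Hepatotoxicity was assessed from serum alanine transferase and aspartate transferase (IU) and alkaline phosphatase (KA units). Each marker was set against the normal ranges listed.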

Test [6] has as its system Rattus norvegicus. As to the kind of experiment: Weight of cholesterol in liver wet tissue after treatment with compound at 20 mg/kg dose for seven days. Format: functional. In a few lines: (§6)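 Male Wistar rats, six per group, were fed a 5% cholesterol diet for one week while receiving compound at 20 mg/kgbwt orally as a suspension in water. Serum was separated, and about 1 g of liver, washed in ice-cold 0.85% NaCl, was taken for lipids. Cholesterol was measured by the Zlatkis method and liver triglyceride by the Van Handel–Zilversmit method. The run was repeated three times; values are mean ± SE.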

For test [7], the system named is Rattus norvegicus. As to the kind of experiment: Alkaline phosphatase enzyme level upon single dose administration was determined as measure of hepatotoxicity; Normal range = 14-32 KA units. Format: functional. Put shortly:
as §5

Test [8] deals with Rattus norvegicus. As to the kind of experiment: Aspartate transferase (GOT) enzyme level in serum upon single dose administration was determined as measure of hepatotoxicity; Normal range = 46-81 IU. Type of test: functional. Put shortly:
as §5

The subject of test [9] is Rattus norvegicus. As to the kind of experiment: Alanine transferase (GPT) enzyme level in serum upon single dose administration was determined as measure of hepatotoxicity; Normal range = 18-30 IU. Format: functional. Put shortly: as §5
The test system of test [10] is Rattus norvegicus. Put plainly: Weight of serum cholesterol after treatment with compound at 20 mg/kg dose for seven days. Format: functional. Put shortly: as §6
Test [11] relates to Rattus norvegicus. Put plainly: Creatinine level in serum upon single dose administration was determined as measure of nephrotoxicity; Normal range = 0.20-0.80 mg/dL. Type of test: functional, organism-based. Put shortly:
as §1

Test [12] has as its system Rattus norvegicus. Put plainly: Percent decrease in weight of serum cholesterol after treatment with compound at 20 mg/kg dose for seven days. Type of test: functional. In a few lines:
as §3

For test [13], the system named is Rattus norvegicus. Put plainly: Creatinine level in serum upon administration of five doses was determined as measure of nephrotoxicity; Normal range = 0.20-0.80 mg/dL. Type of test: functional, organism-based. In a few lines:
as §2

Test [14] has as its system Rattus norvegicus. As to the kind of experiment: Weight of triglyceride in liver wet tissue after treatment with compound at 20 mg/kg dose for seven days. Format: functional. Put shortly:
as §6

The test system of test [15] is Rattus norvegicus. As to the kind of experiment: Aspartate transferase (GOT) enzyme level in serum upon administration of five doses was determined as measure of hepatotoxicity; Normal range = 46-81 IU. Format: functional. In a few lines: as §5
Test [16] concerns Rattus norvegicus. Put plainly: Alkaline phosphatase enzyme level in serum upon administration of five doses was determined as measure of hepatotoxicity; Normal range = 14-32 KA units. Format: functional. In a few lines: as §5
The test system of test [17] is Rattus norvegicus. Put plainly: Percent decrease in weight of triglyceride in liver wet tissue after treatment with compound at 20 mg/kg dose for seven days. Format: functional. In a few lines:
as §3

Test [18] deals with T1, 3-hydroxy-3-methylglutaryl-coenzyme A reductase (Rattus norvegicus). As to the kind of experiment: Percent decrease in HMG-CoA reductase activity in rat. Put shortly: as §4
Test [19] deals with Rattus norvegicus. Put plainly: Alkaline phosphatase enzyme level in serum upon single dose administration was determined as measure of hepatotoxicity; Normal range = 14-32 KA units. Format: functional. Put shortly:
as §5

`COc1ccc(/C=C/CSSC/C=C/c2ccc(OC)cc2)cc1`: the Level in test [1] worked out at 7.43 mg/dL; in [2], 8.48 mg/dL; in [11], 0.59 mg/dL; in test [13], 0.49 mg/dL. The Decrease in [3] was found to be 1.2%; in test [12], 2.05%; in test [17], 4.91%; in test [18], 3.69%. For the same molecule, the Ratio in test [4] was determined as 1.68. Besides, the Activity in test [5] stood at 23 IU; in test [7] it was 45.6 KA Units; in [8], 49 IU; in test [9], 26.5 IU; in [15] it was 29.5 IU; in [16] it was 25.2 KA Units. The Weight in test [6] stood at 4.9 mg/g; in [10], 61.95 mg/dL; in test [14], 14.8 mg/g.

Regarding `CC[C@H](C)C(=O)O[C@H]1C[C@@H](C)C=C2C=C[C@H](C)[C@H](CC[C@@H]3C[C@@H](O)CC(=O)O3)[C@H]21` [LOVASTATIN], the Decrease in test [3] was found to be 42.3%; in test [12], 31.2%; in [17], 36.91%; in test [18], 35.4%. Also, in test [4], the Ratio was determined as 2.2. Further, the Weight in test [6] worked out at 2.84 mg/g; in [10], 43.5 mg/dL; in test [14] it was 9.86 mg/g.

Take `Nc1ccc(/C=C/CSSC/C=C/c2ccc(N)cc2)cc1`: the Level in test [1] was 13 mg/dL; in test [2], 14.6 mg/dL; in test [11], 0.55 mg/dL; in test [13], 0.84 mg/dL. Further, the Decrease in [3] is 3.13%; in test [12], 5.5%; in test [17] it was 6.71%; in [18], 7.5%. Moreover, the Ratio in [4] was 1.74. Further, the Activity in test [5] came to 21 IU; in [8] it was 51.5 IU; in test [9], 26.5 IU; in test [19], 40.6 KA Units; in test [15] it was 37 IU; in test [16], 46.9 KA Units. Besides, the values for the Weight in [6], in [10] and in [14] were 4.81 mg/g, 59.76 mg/dL and 14.6 mg/g, respectively.

Turning to `O=C(O)c1ccc(/C=C/CSSC/C=C/c2ccc(C(=O)O)cc2)cc1`, the Level in [1] was 20.2 mg/dL; in test [2], 17.4 mg/dL; in test [11], 0.61 mg/dL; in [13], 0.7 mg/dL. Further, the Decrease in test [3] worked out at 13.3%; in test [12], 7.01%; in test [17], 8.28%; in test [18], 24.2%. The Ratio in test [4] was determined as 2.02. Besides, the Activity is 28 IU in test [5]; 53 IU in test [8]; 25 IU in test [9]; 31 KA Units in test [19]; 56 IU in test [15]; 32.8 KA Units in test [16]. Moreover, the figures for the Weight in [6], in [10] and in [14] were 4.3 mg/g, 58.82 mg/dL and 14.3 mg/g, respectively.

As for `C=CCS[S+]([O-])CC=C` (stereo unspecified) [ALLICIN], the Decrease in test [3] is 27.6%; in test [12], 20.5%; in [17], 39.6%; in [18], 27.6%. The Ratio in test [4] was found to be 2.07. Moreover, the Weight in test [6] worked out at 3.59 mg/g; in [10], 50.25 mg/dL; in [14], 9.44 mg/g.

Take `C(=C\c1ccccc1)/CSSC/C=C/c1ccccc1`: the Level was 12.4 mg/dL in [1], 7.37 mg/dL in test [2], 0.58 mg/dL in [11] and 0.57 mg/dL in test [13]. The Decrease in [3] is 2%; in test [12], 3.63%; in test [17] it was 4.9%; in [18] it was 5.9%. Besides, the Ratio in test [4] was 1.72. Further, the Activity was found to be 27 IU in test [5]; 51 IU in test [8]; 17.5 IU in [9]; 34 KA Units in [19]; 39 IU in [15]; 33.6 KA Units in test [16]. Moreover, the Weight came out at 4.86 mg/g in test [6], 60.95 mg/dL in test [10] and 14.2 mg/g in [14].

In the case of `O=[N+]([O-])c1ccc(/C=C/CSSC/C=C/c2ccc([N+](=O)[O-])cc2)cc1`, the Level in [1] turned out to be 7.65 mg/dL; in [2], 6.48 mg/dL; in [11], 0.4 mg/dL; in test [13], 0.8 mg/dL. For the same molecule, the Decrease in test [3] amounted to 36.5%; in test [12], 30.2%; in test [17], 9.21%; in test [18] it was 55.7%. Also, in test [4], the Ratio was determined as 2.53. Besides, the Activity in test [5] is 15.5 IU; in [8] it was 51 IU; in [9] it was 21 IU; in test [19], 29.5 KA Units; in test [15] it was 49 IU; in test [16], 48 KA Units. The Weight in [6] is 3.15 mg/g; in test [10] it was 44.15 mg/dL; in test [14], 14.8 mg/g.

The values are drawn from ChEMBL document CHEMBL1137994, “Bis[3-(4'-substituted phenyl)prop-2-ene]disulfides as a new class of antihyperlipidemic compounds” (2004).
